Test results: ChEMBL document CHEMBL1125736, “N-[(omega-amino-1-hydroxyalkyl)phenyl]methanesulfonamide derivatives with class III antiarrhythmic activity” (1991)

Experiments:
[1] = test system: Canis familiaris; assay: Conduction time from Q wave to T wave of lead II electrocardiogram corrected for heart rate was tested in dogs at a dose of 0.3 mg/kg through intravenous administration. (baseline value- 352+/-7); type: functional, Canis lupus familiaris
[2] = test system: Canis familiaris; assay: Conduction time from Q wave to T wave of lead II electrocardiogram corrected for heart rate was tested in dogs at a dose of 1.0 mg/kg through intravenous administration. (baseline value- 352+/-7); type: functional, Canis lupus familiaris
[3] = test system: Canis familiaris; assay: Conduction time from the His bundle to the onset of ventricular depolarizations was tested in dogs at a dose of 0.1 mg/kg through intravenous administration. (baseline value- 17+/-1 ); type: functional, Canis lupus familiaris, Cardiac ventricle
[4] = test system: Canis familiaris; assay: Conduction time from the His bundle to the onset of ventricular depolarizations was tested in dogs at a dose of 0.3 mg/kg through intravenous administration. (baseline value- 17+/-1 ); type: functional, Canis lupus familiaris, Cardiac ventricle
[5] = test system: Canis familiaris; assay: Conduction time from the His bundle to the onset of ventricular depolarizations was tested in dogs at a dose of 1.0 mg/kg through intravenous administration. (baseline value- 17+/-1 ); type: functional, Canis lupus familiaris, Cardiac ventricle
[6] = test system: Canis familiaris; assay: Conduction time from the atrium to His bundle was tested in dogs at a dose of 0.1 mg/kg through intravenous administration. (baseline value- 73+/-3 ); type: functional, Canis lupus familiaris
[7] = test system: Canis familiaris; assay: Compound was tested in vivo in dogs at a dose of 0.1 mg/kg through intravenous route and time at which ventricular arrhythmias were not indicible was recorded.(Base line value-1); type: functional, Canis lupus familiaris, Cardiac ventricle
In short: (§1)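 Dogs with myocardial infarction were studied 3-9 days after infarction. They were reanesthetized with pentobarbital, ventilated, and electrodes were placed via thoracotomy; blood gases were monitored. Control ERPs and reproducible inducibility were set by programmed electrical stimulation, then cumulative iv doses were given. Agents were in glass-distilled water or NaOH-neutralized saline (pH 6.7-7.0). Animals were counted per category: NI, nonsustained, sustained, VF, or AV block preventing atrial pacing.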

[8] = test system: Canis familiaris; assay: Compound was tested in vivo in dogs at a dose of 1.0 mg/kg through intravenous route and time at which sustained ventricular arrhythmias were induced was recorded.(Base line value-3); type: functional, Canis lupus familiaris, Cardiac ventricle; in short: as §1
[9] = test system: Canis familiaris; assay: Compound was tested in vivo in dogs at a dose of 1.0 mg/kg through intravenous route and time at which ventricular arrhythmias were not indicible was recorded.(Base line value-1); type: functional, Canis lupus familiaris, Cardiac ventricle; in short: as §1
[10] = test system: Canis familiaris; assay: Compound was tested in vivo in dogs at a dose of 1.0 mg/kg through intravenous route and time at which ventricular fibrillation was induced was recorded.(Base line value-6); type: functional, Canis lupus familiaris, Cardiac ventricle; in short: as §1
[11] = test system: Canis familiaris; assay: Conduction time from the atrium to His bundle was tested in dogs at a dose of 0.3 mg/kg through intravenous administration. (baseline value- 73+/-3 ); type: functional, Canis lupus familiaris
[12] = test system: Canis familiaris; assay: Conduction time from the atrium to His bundle was tested in dogs at a dose of 1.0 mg/kg through intravenous administration. (baseline value- 73+/-3 ); type: functional, Canis lupus familiaris
[13] = test system: Canis familiaris; assay: Compound was tested in vivo in dogs at a dose of 0.1 mg/kg through intravenous route and time at which sustained ventricular arrhythmias were induced was recorded.(Base line value-3); type: functional, Canis lupus familiaris, Cardiac ventricle; in short: as §1
[14] = test system: Canis familiaris; assay: Conduction time for ventricular refractory period of the first premature stimulus was tested in dogs at a dose of 0.1 mg/kg through intravenous administration. (baseline value- 137+/-4); type: functional, Canis lupus familiaris, Cardiac ventricle
[15] = test system: Canis familiaris; assay: Conduction time for ventricular refractory period of the first premature stimulus was tested in dogs at a dose of 0.3 mg/kg through intravenous administration. (baseline value- 137+/-4); type: functional, Canis lupus familiaris, Cardiac ventricle
[16] = test system: Canis familiaris; assay: Conduction time for ventricular refractory period of the first premature stimulus was tested in dogs at a dose of 1.0 mg/kg through intravenous administration. (baseline value- 137+/-4); type: functional, Canis lupus familiaris, Cardiac ventricle
[17] = test system: Canis familiaris; assay: Compound was tested in vivo in dogs at a dose of 0.1 mg/kg through intravenous route and time at which nonsustained ventricular arrhythmias were induced was recorded.(Base line value-1); type: functional, Canis lupus familiaris, Cardiac ventricle; in short: as §1
[18] = test system: Canis familiaris; assay: Compound was tested in vivo in dogs at a dose of 0.3 mg/kg through intravenous route and time at which nonsustained ventricular arrhythmias were induced was recorded.(Base line value-1); type: functional, Canis lupus familiaris, Cardiac ventricle; in short: as §1
[19] = test system: Canis familiaris; assay: Compound was tested in vivo in dogs at a dose of 0.3 mg/kg through intravenous route and time at which sustained ventricular arrhythmias were induced was recorded.(Base line value-3); type: functional, Canis lupus familiaris, Cardiac ventricle; in short: as §1
[20] = test system: Canis familiaris; assay: Compound was tested in vivo in dogs at a dose of 0.3 mg/kg through intravenous route and time at which ventricular arrhythmias were not indicible was recorded.(Base line value-1); type: functional, Canis lupus familiaris, Cardiac ventricle; in short: as §1
[21] = test system: Canis familiaris; assay: Compound was tested in vivo in dogs at a dose of 0.3 mg/kg through intravenous route and time at which ventricular fibrillation was induced was recorded.(Base line value-6); type: functional, Canis lupus familiaris, Cardiac ventricle; in short: as §1
[22] = test system: Canis familiaris; assay: Compound was tested in vivo in dogs at a dose of 1.0 mg/kg through intravenous route and time at which nonsustained ventricular arrhythmias were induced was recorded.(Base line value-1); type: functional, Canis lupus familiaris, Cardiac ventricle; in short: as §1
[23] = test system: Canis familiaris; assay: Conduction time for ventricular refractory period of the second premature stimulus was tested in dogs at a dose of 0.1 mg/kg through intravenous administration. (baseline value- 123+/-4); type: functional, Canis lupus familiaris, Cardiac ventricle
[24] = test system: Canis familiaris; assay: Conduction time for ventricular refractory period of the second premature stimulus was tested in dogs at a dose of 0.3 mg/kg through intravenous administration. (baseline value- 123+/-4); type: functional, Canis lupus familiaris, Cardiac ventricle
[25] = test system: Canis familiaris; assay: Conduction time for ventricular refractory period of the second premature stimulus was tested in dogs at a dose of 1.0 mg/kg through intravenous administration. (baseline value- 123+/-4); type: functional, Canis lupus familiaris, Cardiac ventricle
[26] = test system: Canis familiaris; assay: Conduction time from Q wave to T wave of lead II electrocardiogram corrected for heart rate was tested in dogs at a dose of 0.1 mg/kg through intravenous administration. (baseline value- 352+/-7); type: functional, Canis lupus familiaris
[27] = species: Oryctolagus cuniculus; assay: Tested for effective refractory period measured at a pacing rate of 1 Hz in vitro with rabbit heart tissue preparations.; type: functional
In short: (§2)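 Isolated rabbit heart tissues, all from one heart, each its own baseline; 2 h equilibration, perfusate changed every 15 min, basal stimulation 2 Hz between measurements. Exposed to 10^-7, 10^-6 and 10^-5 M drug, 15 min each; values reported at 10^-5 M as percent change from baseline. Drug solutions prepared daily in glass-distilled water. Force and rate recorded on polygraph.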

[28] = species: Oryctolagus cuniculus; assay: Tested for effective refractory period measured at a pacing rate of 3 Hz in vitro with rabbit heart tissue preparations.; type: functional; design: unit: %; in short: as §2
[29] = species: Oryctolagus cuniculus; assay: Tested for conduction time measured at a pacing rate of 3 Hz in vitro with rabbit heart tissue preparations.; type: functional; in short: as §2
[30] = species: Oryctolagus cuniculus; assay: Tested for force of contraction measured in mg at a pacing rate of 2 Hz in vitro with rabbit heart tissue preparations.; type: functional; in short: as §2
[31] = species: Oryctolagus cuniculus; assay: Tested for conduction time measured at a pacing rate of 1 Hz in vitro with rabbit heart tissue preparations.; type: functional; in short: as §2
[32] = species: Oryctolagus cuniculus; assay: Tested for rate automaticity measured in beats per minute from unpaced right atria of rabbit heart.; type: functional; in short: as §2
[33] = test system: Canis familiaris; assay: Compound was tested in vivo in dogs at a dose of 0.1 mg/kg through intravenous route and number of animals in which ventricular fibrillation was induced was recorded.(Base line value-6)

Compound CCCCCCCN(CC)CCCC(O)c1ccc(NS(C)(=O)=O)cc1 (stereo not drawn) [IBUTILIDE] has a Time [1] of 387 ms, a Time [2] of 364 ms and a Time [3] of 16 ms. For the same compound, the Time [4] was 17 ms, the Time [5] was 17 ms and the Time [6] was 73 ms. For the same compound, the Time [7] was 3 animals, the Time [8] was 0 animals and the Time [9] was 4 animals. The Time [10] was 1 animals, the Time [11] was 75 ms and the Time [12] was 77 ms. The Time [13] was 2 animals, the Time [14] was 151 ms and the Time [15] was 154 ms. It also gave a Time [16] of 146 ms, a Time [17] of 5 animals and a Time [18] of 2 animals. It also gave a Time [19] of 0 animals, a Time [20] of 5 animals and a Time [21] of 2 animals. It also gave a Time [22] of 2 animals, a Time [23] of 137 ms and a Time [24] of 139 ms. For the same compound, the Time [25] was 128 ms, the Time [26] was 372 ms and the ERP1 [27] was 18. For the same compound, the ERP3 [28] was 15.8, the CT3 [29] was 31.2 and the FOC [30] was 1.9. For the same compound, the CT1 [31] was 14.6, the Rate [32] was -22 and the number of animals [33] was 1 animals.
